Source: PubChem BioAssay (several laboratories)
Sampled rows, rich in hits. Any-hit rate of the full collection: about 4.4%.
Tb MetRS inh: T. brucei MetRS inhibitors, primary screen, biochemical, luminescence; purified T. brucei MetRS, ATP depletion, Kinase-Glo luminescence; methionyl-tRNA synthetase (Trypanosoma brucei brucei); AID 624268, 2012; 360,000 compounds, 0.4% hits; inhibition, % at 11.9 µM;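 active = inhibition above a per-plate cutoff of the control wells' mean inhibition plus 3 SD, cut at about 5.5% in these data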
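Assay system: T. brucei methionyl-tRNA synthetase, purified | Medium: HEPES buffer with MgCl2, KCl, DTT, spermine, BSA, pyrophosphatase | Compound: 11.9 µM single point | Incubation: 15 min enzyme-compound preincubation, 2 h reaction, 10 min detection, 25 °C | Measured by: Kinase-Glo luciferase luminescence reporting remaining unconsumed ATP | Measure: % inhibition normalized to control-well medians | Replication: Singlicate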
MsrA inhibitor: bovine MsrA enzyme inhibitors, primary screen, biochemical, absorbance, HTS; Methionine sulfoxide reductase A (Bos taurus); purified bovine MsrA, absorbance read-out; inhibition, % at 15.5 µM; 360,000 compounds, 0.75% hits; AID 651718, 2012; in the data active = inhibition above about 4.5%
MsrA act: bovine MsrA enzyme activators, primary screen, biochemical, absorbance, HTS; Methionine sulfoxide reductase A (Bos taurus); purified bovine MsrA, absorbance read-out; activation, % at 10.6 µM; 360,000 compounds, 0.3% hits; in the data active = activation above about 7.5%
m5-HT2A agonist: mouse Htr2a agonists via beta-arrestin recruitment, primary screen, cell-based, luminescence; CHO-K1 mHTR2A beta-arrestin complementation; percent of 30 µM serotonin response; activation, % at 7.6 µM; 360,000 compounds, 0.66% hits;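 active = activation above a run cutoff, the mean activation of all tested compounds plus 3 SD, cut at about 14% in these data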
Target sequence (P35363 whole entry, looked up): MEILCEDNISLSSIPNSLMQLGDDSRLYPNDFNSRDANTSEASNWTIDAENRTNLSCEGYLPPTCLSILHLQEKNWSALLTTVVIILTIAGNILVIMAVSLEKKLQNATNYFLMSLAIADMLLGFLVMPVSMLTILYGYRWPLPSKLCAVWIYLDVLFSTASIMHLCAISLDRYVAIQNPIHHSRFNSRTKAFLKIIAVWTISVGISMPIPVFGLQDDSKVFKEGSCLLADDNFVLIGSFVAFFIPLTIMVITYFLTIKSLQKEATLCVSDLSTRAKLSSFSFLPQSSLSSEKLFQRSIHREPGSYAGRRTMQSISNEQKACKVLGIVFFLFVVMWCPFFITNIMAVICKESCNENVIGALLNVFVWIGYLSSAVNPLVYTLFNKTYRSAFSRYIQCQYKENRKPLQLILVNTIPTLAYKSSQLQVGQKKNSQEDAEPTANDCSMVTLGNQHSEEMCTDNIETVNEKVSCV
AI-2 QS modul: Vibrio harveyi AI-2 quorum sensing modulators, primary screen, JMH597 strain, luminescence/OD600 ratio; Vibrio harveyi JMH597 AI-2 luminescence/OD600 ratio, 9 h; stronger effect = lower value; strain lacks LuxN and CqsS sensors; 0 = neutral-control median; activity change, % at 7.5 µM; 300,000 compounds, 0.4% hits; in the data active = activity change below about -75%, passing the limit was not always enough;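 also: luminescence divided by OD600 gain over 9 h not by final OD600 alone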
AHR act: AHR activators, primary screen, cell-based, luminescence, luciferase reporter, human; 320,000 compounds, 2.5% hits; activation, % at 5 µM; AID 2796, 2010; AHR-responsive luciferase reporter cells; in the data active = activation above about 47%
Of the large screens only hits and unclear results are named; the others gave an inactive call.

COc1ccc(C(=O)Nc2ccc3c(c2)C(=O)N(C)C3=O)cc1OC	none (no result: MsrA inhibitor)
Nc1nc2c(C(=O)N3CCCC3)nnn2c2ccccc12	none (no result: Tb MetRS inh, MsrA act, m5-HT2A agonist, AI-2 QS modul, AHR act)
O=C(c1ccc(Cl)nc1)c1cccs1	AHR act 54 (no result: Tb MetRS inh, MsrA inhibitor, MsrA act, m5-HT2A agonist)
COC(=O)C1=C(C)N(Cc2ccc(C(F)(F)F)cc2)C(=NCC2CC2)NC1c1ccccc1C(F)(F)F (centres undefined)	none (no result: Tb MetRS inh, MsrA act, m5-HT2A agonist, AI-2 QS modul, AHR act)
N/C(=N\OC(=O)c1cccc([N+](=O)[O-])c1)c1ccccn1	AHR act 68
COc1ncnc2sc(-c3ccccc3)cc12	none
Cc1ccc(NC(=O)c2oc3ccccc3c2NC(=O)C2CCCO2)cc1C (centres undefined)	AHR act 74
O=c1[nH]cccc1-c1nc2ccccc2[nH]1	none
CCCCn1c(N)c(N(CCOC)C(=O)CCC2CCCCC2)c(=O)[nH]c1=O	none (no result: AI-2 QS modul)
COc1ccccc1C(=O)Nc1ccc(C)cc1C(=O)c1ccccc1	AHR act 52
CCNc1nc(Nc2ccc(C)c(Cl)c2)c2cnn(C)c2n1	AHR act 54
Cc1ccc(Cc2c[nH]c(=S)s2)cc1	AI-2 QS modul -88.9
COc1ccc(OC)c(CN(CC(C)C)S(=O)(=O)c2ccccc2Br)c1	none (no result: Tb MetRS inh, MsrA act, m5-HT2A agonist, AI-2 QS modul, AHR act)
CN(Cc1cn[nH]c1-c1ccc(-c2ccccc2)cc1)CC1CCOCC1	none
CC(C)c1ccc(C2=C(O)c3ccccc3C(=O)C2=O)cc1	AHR act 54
CC(=O)Oc1ccc(-c2nc(-c3cccnc3)no2)cc1	none
CCNC(=O)C1(C)CCCN(C(=O)c2nc(C)oc2C)C1 (centres undefined)	none (no result: AI-2 QS modul, AHR act)
CC(C)n1cc(/C=C2/NC(=O)N(c3cccc(Cl)c3)C2=O)c2ccccc21	AHR act 63
CSc1nc2sc3c(c2c(=O)n1C)CCC3	none
Cc1[nH]c2ccccc2c1N=Nc1ccc(F)cc1	AHR act 67.3
COc1cc(OC)cc(C(=O)NC(=S)NCc2ccco2)c1	AHR act 64 (no result: MsrA inhibitor)
COc1cc(C(=O)Oc2cccnc2)cc(OC)c1OC	none
NC(=S)N/N=C/c1ccccc1OC(=O)c1cc2ccccc2oc1=O	MsrA inhibitor 4.6
O=C(NNC(=S)NC(=O)c1cccnc1)c1ccc(F)cc1	AI-2 QS modul -83.5
O=C(OCn1ncc(Br)c(Br)c1=O)c1ccccc1Cl	none (no result: MsrA inhibitor)
O=C(Nc1ccc(-c2cc3ccccc3oc2=O)c(Cl)c1)c1cccnc1	none
COc1cc(NC(=O)C/C(C)=N/NC(=O)c2cccc(O)c2)c(OC)cc1Cl	AHR act 81.6
Cc1[nH][nH]c(=O)c1N=Nc1ccc(Cl)cc1	AHR act 51
Cc1ccc(/C=N/Nc2nc(C(C)(C)C)cs2)o1	AHR act 50.3
CNC(=O)NNC(=O)c1csc(-c2ccc(C(F)(F)F)cc2Cl)n1	none
NC(=O)c1ncn([C@@H]2O[C@H](C(=O)Nc3ccc(C(=O)N4CCCCC4)cc3)[C@@H](O)[C@H]2O)n1	none (no result: Tb MetRS inh, MsrA act, m5-HT2A agonist, AI-2 QS modul, AHR act)
Cc1[nH]c2ccccc2c1N=Nc1ccccc1F	AHR act 51.2
Cc1ccccc1C(=O)Nc1ccc(C(=O)N/N=C/c2ccc(O)c(Br)c2)cc1	MsrA inhibitor 4.6
CCCCNS(=O)(=O)c1ccc2nc(-c3cccnc3)cc(C(=O)NCC(OC)OC)c2c1	none
Cc1ccc(/C=N/NC(=O)c2ccccn2)o1	none
N/C(=N\OC(=O)c1cccc2ccccc12)c1ccccn1	AHR act 61
COc1cccc(C(=O)Oc2ccc(/C=N/Nc3ccc(C(=O)O)cc3)cc2OC)c1	MsrA inhibitor 4.6
CCc1n[nH]c(=S)n1/N=C/c1ccc(-c2ccc(Br)cc2)o1	none
Clc1ccc(-c2nc3cnccn3c2NC2CCCC2)cc1	AHR act 51 (no result: MsrA inhibitor)
COc1ccc(-c2coc3c(C(=O)N4CCN(C)CC4)cccc23)c(C)c1	none (no result: AI-2 QS modul, AHR act)
C=CCNC(=S)NC(=O)c1oc2ccccc2c1C	AHR act 66
CCOc1ccccc1NC(=O)c1ccc2ccccc2c1	AHR act 67
Oc1ccccc1-c1nc2c3ccccc3c3ccccc3c2[nH]1	AHR act 52.6
CCCCCCCCN1C(=O)[C@@H](CC(=O)NCC23CC4CC(CC(C4)C2)C3)C[C@@]2(C(=O)OC)C1=C[C@H](C(C)(C)C)O[C@@H]2C	none (no result: Tb MetRS inh, MsrA act, m5-HT2A agonist, AI-2 QS modul, AHR act)
CCN(CC)c1ccc2c(Cl)c(Br)c(=O)oc2c1	AHR act 53.2 (no result: MsrA inhibitor)
COc1ccc(NC(=S)Nc2cc(C)cc(C)n2)cc1OC	none
CCn1cnc2cc(NCc3nc4ccccc4n3Cc3ccccc3)ccc21	AHR act 73
N#Cc1cccc(-n2nnnc2-c2ccc3c(c2)OCO3)c1	AHR act 57
CCc1c(C(=O)Nc2nnc(C3CC3)s2)csc1C	AHR act 67.3
O=C(Nc1cccc2ccccc12)c1cccc(F)c1	none (no result: AHR act)
O=C(O)c1cccc(NC2=C(N3CCOCC3)C(=O)c3ccccc3C2=O)c1	none
O=C(CSc1nc(-c2ccccc2)nn1C(=O)c1ccccc1)Nc1cccc([N+](=O)[O-])c1	Tb MetRS inh 18.4
CCOC(=O)c1[nH]c2cc3c(cc2c1NC(=O)CN1CCC2(CC1)OCCO2)OCO3	AHR act 62
CN1CCC(C)(C(=O)Nc2ccc3c(c2)OCCO3)C1 (centres undefined)	none (no result: AI-2 QS modul, AHR act)
O=C(CSc1nnc(-c2ccncc2)n1Cc1ccccc1)NC1CCCc2ccccc21 (centres undefined)	none
O=C(Nc1ccc2ccccc2c1)c1cccnc1	AHR act 51.7
CC(C)c1c(C#N)c(N)nc(SCC(=O)c2cc3ccccc3oc2=O)c1C#N	none
Cn1ncc([N+](=O)[O-])c1C(=O)N/N=C/c1c[nH]c2ccccc12	AHR act 69.8
N#C/C(=C\c1cn[nH]c1-c1ccc(Cl)cc1)C(=O)NC1CC1	AHR act 84.8 (no result: MsrA inhibitor)
O=C(Nc1cccc(Br)c1)c1cc(S(=O)(=O)N2CCOCC2)cs1	none
Cc1cccc2cc3c(NC(=O)c4ccccn4)nn(C)c3nc12	AHR act 49
Cc1ccc(C2=C(O)c3ccccc3C(=O)C2=O)cc1	none
Cc1cc(N)ccc1-n1c(C)ccc1C	AHR act 110
O=C(Nc1ccccc1O)c1ccccc1O	AHR act 131
C=CCn1cccc(C(=O)Nc2ccc(C)c(C)c2)c1=O	none
COc1ccc(/C(C)=N/Nc2nc3ccccc3nc2C)cc1OC	AHR act 77.1
